Tests used:
[1] = target: T1, Translocator protein (Rattus norvegicus, UniProt P16257); assay: Inhibitory concentration against peripheral benzodiazepine receptor of rat cerebral cortex; type: tissue-based
In short: (§1)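 Rat tissue (cerebral cortex, ovary) homogenised in 50 vol PBS pH 7.4 at 4 °C, spun at 40 000g for 30 min, washed, resuspended in 10 vol PBS. […] Filtration on polyethyleneimine-soaked GF/B filters, scintillation counting. […] Means of three experiments in duplicate; Ki reported.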

[2] = target: GABA-A receptor; anion channel; assay: Inhibitory concentration of central benzodiazepine GABA-A receptor of rat cerebral cortex; type: tissue-based
In short: (§2)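 Rat cerebral cortex homogenised in 50 vol ice-cold 50 mM Tris-HCl pH 7.4, spun twice at 20 000g for 10 min. Membranes (0.4–0.5 mg protein) incubated with [3H]flunitrazepam for 60 min at 0 °C. Rapid filtration on GF/B filters, scintillation counting. Nonspecific binding with 5 μM diazepam. Means of three experiments in duplicate; Ki reported.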

[3] = target: GABA-A receptor; anion channel; assay: Displacement of [3H]flunitrazepam from central benzodiazepine GABA-A receptor of rat cerebral cortex; type: tissue-based; in short: as §2
[4] = target: T1, Translocator protein; assay: Displacement of [3H]PK11195 from peripheral benzodiazepine receptor of rat cerebral cortex; type: tissue-based; in short: as §1
[5] = target: T1, Translocator protein; assay: Displacement of [3H]-PK11195 from peripheral benzodiazepine receptor of rat ovary; type: tissue-based, Female gonad; in short: as §1
[6] = target: Benzodiazepine receptors; peripheral & central (Rattus norvegicus) (UniProt O09028+P15431+P18506+P18508+P19969+P20236+P23574+P23576+P28471+P28473+P30191+P62813+P63079+P63138+Q91ZM7+Q9ES14+P16257); assay: Ratio of inhibition for peripheral benzodiazepine receptor of rat ovary and central benzodiazepine GABA-A receptor; type: tissue-based; set-up: scale not given here; details: Female gonad
[7] = target: T1, Translocator protein; assay: Inhibitory concentration against peripheral benzodiazepine receptor of rat ovary; type: tissue-based, Female gonad; in short: as §1
[8] = tested on: Rattus norvegicus; assay: Effect of the 25 mg/kg compound on progesterone concentration in rat cerebral cortex after 30 min of intraperitoneal administration; type: functional, organism-based; set-up: dose 25 mg/kg
In short: (§3)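 Male Sprague–Dawley rats, about 60 days old, given 25 mg/kg ip in saline with three drops Tween 80 per 5 mL, 0.3 mL/100 g; sampled 30 min later. Brain taken after focused microwave irradiation of the head, plasma after guillotine. Cortex and plasma extracted with ethyl acetate; steroids measured by radioimmunoassay. Results in ng/g tissue, at least eight rats per group, compared with vehicle-treated rats.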

[9] = tested on: Rattus norvegicus; assay: Effect of the 25 mg/kg compound on progesterone concentration in rat plasma after 30 min of intraperitoneal administration; type: functional, organism-based; set-up: dose 25 mg/kg; in short: as §3
[10] = tested on: Rattus norvegicus; assay: Effect of the 25 mg/kg compound on 3-alpha,5alpha-THDOC concentration in rat cerebral cortex after 30 min of intraperitoneal administration; type: functional, organism-based; set-up: dose 25 mg/kg; in short: as §3
[11] = tested on: Rattus norvegicus; assay: Effect of the 25 mg/kg compound on 3-alpha,5alpha-THDOC concentration in rat plasma after 30 min of intraperitoneal administration; type: functional, organism-based; set-up: dose 25 mg/kg; in short: as §3
[12] = tested on: Rattus norvegicus; assay: Effect of the 25 mg/kg compound on 3-alpha,5alpha-THPROG concentration in rat cerebral cortex after 30 min of intraperitoneal administration; type: functional, organism-based; set-up: dose 25 mg/kg; in short: as §3
[13] = tested on: Rattus norvegicus; assay: Effect of the 25 mg/kg compound on 3-alpha,5alpha-THPROG concentration in rat plasma after 30 min of intraperitoneal administration; type: functional, organism-based; set-up: dose 25 mg/kg; in short: as §3

T1 sequence (P16257 whole entry, looked up): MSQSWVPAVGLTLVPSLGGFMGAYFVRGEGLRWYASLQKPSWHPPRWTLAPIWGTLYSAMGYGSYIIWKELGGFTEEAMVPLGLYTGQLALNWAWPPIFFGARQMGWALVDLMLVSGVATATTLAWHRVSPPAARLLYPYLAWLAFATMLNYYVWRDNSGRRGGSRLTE

| SMILES | IC50 [1] [µM] | pIC50 [2] | Ki [3] [µM] | Ki [4] [µM] | Ki [5] [µM] | Selectivity index [6] | IC50 [7] [µM] | Concentration [8] [ng/g] | Concentration [9] [ng/mL] | Concentration [10] [ng/g] | Concentration [11] [ng/mL] | Concentration [12] [ng/g] | Concentration [13] [ng/mL] |
| --- | --- | --- | --- | --- | --- | --- | --- | --- | --- | --- | --- | --- | --- |
| O=C(Cc1c(-c2ccc(Cl)cc2)nc2c(Cl)cc(Cl)cn12)NCc1ccccc1 | 0.169 | 5 | 7.01 | 0.0988 |  |  |  |  |  |  |  |  |  |
| O=C(Cc1c(-c2ccc(Cl)cc2)nc2c(Cl)cc(Cl)cn12)N1CCc2ccccc2C1 | 0.00486 | 5 | 6.88 | 0.00297 | 0.0253 | 2.45 | 0.0356 |  |  |  |  |  |  |
| CCCCN(C(=O)Cc1c(-c2ccc(Cl)cc2)nc2ccc(Cl)cn12)c1ccccc1 | 0.0015 | 6.133 | 0.506 | 0.000884 | 0.00882 | 1.8 | 0.0116 |  |  |  |  |  |  |
| CN(CCc1ccccn1)C(=O)Cc1c(-c2ccccc2)nc2c(Cl)cc(Cl)cn12 | 2.17 | 5 | 7.75 | 1.28 | 3.67 | 0.296 | 5.06 |  |  |  |  |  |  |
| O=C(Cc1c(-c2ccc(Cl)cc2)nc2c(Cl)cc(Cl)cn12)Nc1ccccc1 | 0.0199 | 5 | 6.88 | 0.0117 | 0.0183 | 2.6 | 0.0252 |  |  |  |  |  |  |
| CN(Cc1ccccc1)C(=O)Cc1c(-c2ccc(Cl)cc2)nc2c(Cl)cc(Cl)cn12 |  | 5 | 6.88 | 0.00138 |  |  |  |  |  |  |  |  |  |
| CCCN(CCC)C(=O)C(C)c1c(-c2ccc(Cl)cc2)nc2c(Cl)cc(Cl)cn12 (stereo not drawn) | 1.2 | 5 | 7.01 | 0.701 | 1.93 | 0.572 | 2.68 |  |  |  |  |  |  |
| CC(C)(C)N(Cc1ccccc1)C(=O)Cc1c(-c2ccc(Cl)cc2)nc2c(Cl)cc(Cl)cn12 | 3.44 | 5 | 7.59 | 2.1 | 12.9 | -0.26 | 18.2 |  |  |  |  |  |  |
| CCOC(=O)C1CCCN(C(=O)Cc2c(-c3ccc(Cl)cc3)nc3ccc(Cl)cn23)C1 (stereo not drawn) | 0.0352 | 6.725 | 0.13 | 0.0196 | 0.207 | -0.205 | 0.302 |  |  |  |  |  |  |
| CC(C(=O)N(C)Cc1ccccc1)c1c(-c2ccc(Cl)cc2)nc2c(Cl)cc(Cl)cn12 (stereo not drawn) | 9.89 | 5 | 7.01 | 5.77 | 8.33 |  | 11.6 |  |  |  |  |  |  |
| CCCCCCN(CCCCCC)C(=O)Cc1c(-c2ccc(Cl)cc2)nc2c(Cl)cc(Cl)cn12 | 0.377 | 5 | 7.75 | 0.222 | 1.89 | 0.584 | 2.61 |  |  |  |  |  |  |
| CCCCNC(=O)Cc1c(-c2ccc(Cl)cc2)nc2c(Cl)cc(Cl)cn12 | 0.39 | 5 | 6.88 | 0.17 | 0.17 | 1.54 | 0.29 |  |  |  |  |  |  |
| O=C(Cc1c(-c2ccccc2)nc2c(Cl)cc(Cl)cn12)N1CCCCC1 | 0.157 | 5 | 7.59 | 0.0959 | 1.03 | 0.837 | 1.46 |  |  |  |  |  |  |
| O=C(Cc1c(-c2ccc(Cl)cc2)nc2c(Cl)cc(Cl)cn12)NC1CCCCC1 | 0.229 | 5 | 7.59 | 0.14 | 0.749 | 0.977 | 1.05 |  |  |  |  |  |  |
| O=C(Cc1c(-c2ccccc2)nc2c(Cl)cc(Cl)cn12)N1CCCC1 | 1.24 | 5 | 6.88 | 0.757 | 6.65 | 0.029 |  |  |  |  |  |  |  |
| CCCCN(C)C(=O)Cc1c(-c2ccccc2)nc2c(Cl)cc(Cl)cn12 | 0.0035 | 5 |  | 0.00216 | 0.00172 | 3.64 | 0.0023 | 10.6 | 13.6 | 4.1 | 10.4 | 9.2 | 16.5 |

Reference: ChEMBL document CHEMBL1139492, “Structure-activity relationships and effects on neuroactive steroid synthesis in a series of 2-phenylimidazo[1,2-a]pyridineacetamide peripheral benzodiazepine receptors ligands” (J Med Chem, 2005)
